Measured values published in ChEMBL document CHEMBL1165971, “Structures and antimicrobial activities of pyridoacridine alkaloids isolated from different chromotypes of the ascidian Cystodytes dellechiajei” (2010).
In brackets after ≈: the same amount, converted by molar mass.

Experiments:
Micrococcus luteus = assay: Antibacterial activity against Micrococcus luteus after 24 hrs by liquid growth inhibition assay; format: functional
How it was run: (§1)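 Liquid growth inhibition (NCCLS-based broth method). Compounds dissolved in DMSO and liquid medium, incubated with bacteria at 2 × 10^8 cells/mL in PB medium (Bacto-tryptone 1%, NaCl 0.5%, pH 7.5), 35 °C, 24 h, constant agitation. Triplicate wells. Growth read as absorbance at 620 nm; MIC taken as lowest concentration inhibiting growth.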

Escherichia coli = assay: Antibacterial activity against Escherichia coli after 24 hrs by liquid growth inhibition assay; format: functional; how it was run: as §1

NCCc1c2c(c3nccc4c3c1Nc1ccccc1-4)NC(=O)CS2
MIC (Micrococcus luteus): 4.5 µM (≈ 1.57 µg/mL) | MIC (Escherichia coli): 1.1 µM (≈ 0.383 µg/mL)

O=C1c2c(O)ccnc2-c2nccc3c2c1nc1ccccc13
MIC (Micrococcus luteus): 10.5 µM (≈ 3.14 µg/mL) | MIC (Escherichia coli): 2.6 µM (≈ 0.778 µg/mL)

NCCc1c2c3c(ccnc3c3ncsc13)-c1ccccc1N2
MIC (Micrococcus luteus): 2.5 µM (≈ 0.796 µg/mL) | MIC (Escherichia coli): 2.5 µM (≈ 0.796 µg/mL)

O=C1c2cccnc2-c2nccc3c2c1nc1ccccc13 [ASCIDIDEMIN]
MIC (Micrococcus luteus): 0.3 µM (≈ 0.085 µg/mL) | MIC (Escherichia coli): 0.2 µM (≈ 0.0567 µg/mL)

N=C1C2=C(NCCC2=O)c2nccc3c2c1nc1ccccc13 [CYSTODIMINE A]
MIC (Micrococcus luteus): 2.4 µM (≈ 0.721 µg/mL) | MIC (Escherichia coli): 1.2 µM (≈ 0.36 µg/mL)

N=C1C2=C(NCCC2=O)c2nccc3c2c1nc1ccc(O)cc13 [CYSTODIMINE B]
MIC (Micrococcus luteus): 10.5 µM (≈ 3.32 µg/mL) | MIC (Escherichia coli): 2.6 µM (≈ 0.822 µg/mL)

CC(=O)NCCc1c2c3c(ccnc3c3ncsc13)-c1ccccc1N2 [KUANONIAMINE D]
MIC (Micrococcus luteus): 17.4 µM (≈ 6.27 µg/mL) | MIC (Escherichia coli): 2.2 µM (≈ 0.793 µg/mL)

CC(=O)NCCc1c2c(c3nccc4c3c1Nc1ccccc1-4)NC(=O)CS2 [SHERMILAMINE B]
MIC (Micrococcus luteus): 8 µM (≈ 3.12 µg/mL) | MIC (Escherichia coli): 2 µM (≈ 0.781 µg/mL)

GENTAMICIN
MIC (Micrococcus luteus): 0.02 µM | MIC (Escherichia coli): 0.08 µM
